Results of several laboratories.
Target: Fibroblast growth factor receptor 4 (FGFR4, Homo sapiens, UniProt P22455)

SMILES | test | setting | measurement | value
COCc1c(-c2cc3cc(C)cc(OC)c3s2)c2c(N)ncnn2c1CN1CCNC(=O)C1 | cell-free assay, competition with immobilised ligand | 1 µM | inhibition | 99.9%
C#Cc1n[nH]c2c(-c3cn([C@@H](C)c4ccccn4)c(=O)[nH]c3=O)cc(F)cc12 | enzyme activity, inhibitor | 0.1 µM | inhibition | 7.2%
Cc1nn(C)cc1-c1nc2c(N3CCN(Cc4ccc(Cl)cc4)CC3)c(Cl)cnc2[nH]1 | binding, competition with immobilised ligand | 1 µM | remaining binding | 68%
Nc1ncc(-c2nc(N3CCOCC3)nc(N3CCOCC3)n2)c(C(F)F)n1 | cell-free assay, competition with immobilised ligand | 10 µM | remaining binding | 100%
C#Cc1n[nH]c2c(-c3cn([C@@H](C)c4ccccc4)c(=O)[nH]c3=O)cc(F)cc12 | enzyme activity, inhibitor | 0.1 µM | inhibition | 0%
N#CC1(c2ccccn2)CCN(Cc2cc(C(=O)O)c(=O)n3ccccc23)CC1 | cell-free assay, competition with immobilised ligand | 1 µM | remaining binding | 100%
CC(C)(C)c1cc(C=C(C#N)C#N)cc(Br)c1O | enzyme activity, inhibitor | 0.5 µM | remaining activity | 98%
COc1cc(Nc2ncc(F)c(Nc3ccc4c(n3)NC(=O)C(C)(C)O4)n2)cc(OC)c1OC | binding, competition with immobilised ligand | 10 µM | inhibition | 97%
Cn1cc(-c2cccc(N3CCc4c(sc5c4CC(C)(C)C5)C3=O)c2CO)cc(Nc2ccncn2)c1=O | enzyme activity, inhibitor | 1 µM | inhibition | -2%
O=c1[nH]c2ccccc2n1C1CCN(Cc2ccc(-c3[nH]c4cc5ncnc5cc4nc3-c3ccccc3)cc2)CC1 | cell-free assay | 0.5 µM | remaining signal | 97.2%
COc1ncccc1-c1cnn2ccc(N3CCN(C(=O)OC(C)C)CC3)nc12 | binding, competition with immobilised ligand | 1 µM | remaining binding | 60%
Cn1cncc1[C@](O)(COc1ccc(C#N)cc1-c1ccc(OC(F)(F)F)cc1)c1ccc(C#N)cc1 | cell-free assay, competition with immobilised ligand | 1 µM | remaining binding | 100%
Cn1cc(-c2cc(F)cc(N3CCn4c(cc5c4CCCC5)C3=O)c2CO)cc(Nc2ccc(N3CCN(C4COC4)CC3)cn2)c1=O | enzyme activity, inhibitor | 0.1 µM | inhibition | 2%
